Series [1] has as its system AE1. To be noted: cells with 150 mM Cl− inside and outside; ref Raha et al. 1993; cited from earlier work.
The target in series [2] is T1, AE1 (band 3) protein in human red blood cells (Homo sapiens, UniProt P02730).
T1 sequence (P02730 1-911): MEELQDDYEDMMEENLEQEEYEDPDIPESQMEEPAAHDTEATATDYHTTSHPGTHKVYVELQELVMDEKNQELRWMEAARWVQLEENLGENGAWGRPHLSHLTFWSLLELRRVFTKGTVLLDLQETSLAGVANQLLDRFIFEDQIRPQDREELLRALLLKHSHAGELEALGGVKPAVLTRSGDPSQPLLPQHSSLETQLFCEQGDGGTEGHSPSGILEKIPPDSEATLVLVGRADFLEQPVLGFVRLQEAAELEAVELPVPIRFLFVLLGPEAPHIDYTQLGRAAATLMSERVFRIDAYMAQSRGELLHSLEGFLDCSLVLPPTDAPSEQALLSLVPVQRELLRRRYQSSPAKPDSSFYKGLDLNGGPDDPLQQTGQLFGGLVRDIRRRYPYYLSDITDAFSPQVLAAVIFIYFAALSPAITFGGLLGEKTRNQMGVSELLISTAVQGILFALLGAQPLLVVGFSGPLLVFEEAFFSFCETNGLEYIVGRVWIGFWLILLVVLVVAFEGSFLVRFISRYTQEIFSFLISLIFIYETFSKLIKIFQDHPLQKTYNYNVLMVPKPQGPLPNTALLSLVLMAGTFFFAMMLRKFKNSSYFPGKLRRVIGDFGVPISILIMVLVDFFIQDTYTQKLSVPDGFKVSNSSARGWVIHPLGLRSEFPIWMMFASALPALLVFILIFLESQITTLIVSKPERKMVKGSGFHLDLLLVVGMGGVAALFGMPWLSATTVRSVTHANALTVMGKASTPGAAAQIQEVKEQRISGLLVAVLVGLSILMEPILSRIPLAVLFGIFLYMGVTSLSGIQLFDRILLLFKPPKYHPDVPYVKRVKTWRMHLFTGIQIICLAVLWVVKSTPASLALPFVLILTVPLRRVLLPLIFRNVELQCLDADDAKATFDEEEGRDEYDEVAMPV
As to the kind of experiment: Inhibition of 36Cl exchange flux at 0°C after equilibration with WW781. Conditions: for IC50: read-out: K eqW, 0°C, mean ± SEM. The series is classed as cell-based. The method in brief: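 Washed human RBCs (150 mM KCl, 20 mM HEPES, 24 mM sucrose, pH 6.9) at 0.25% hematocrit, internal Cl− set by nystatin, pretreated ≥2 min with test compound (1% ethanol), loaded with 36Cl (2-10 µCi/ml, 10 min, 0°C), then efflux into ice-cold medium with the same compound level. In 2 mM Cl− medium, no pretreatment and sampling began ≥4 min. Fit to single-site inhibition.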

The test system of series [3] is net Cl^− permeability, PCl. To be noted: ref Freedman and Novak 1983; cited from earlier work.
Series [4] relates to AE1. The class given is cell-based, human. To be noted: at saturating concentrations of WW781, 150 mM Cl− inside and outside.
In series [5] the target is T1, AE1 (band 3) protein in human red blood cells. Nature of the series: Inhibition of 36Cl exchange flux at 0°C after short exposure to WW781. Conditions: for rate constant for 36Cl exchange, k: 0°C (control 0.0507); for IC50: read-out: K 1W, 0°C. The class given is cell-based. In short, it runs like this: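 Human RBCs loaded with 36Cl (10 min, 0°C) without pretreatment, resuspended in ice-cold medium with test compound (0.25-1.5 µM, 1% ethanol); nystatin equalized Cl− for non-150 mM media, citrate-sucrose replacing Cl−. Rapid-filtration samples were taken mostly before 30 s, never after 45 s. k was the slope of ln(P∞−Pt) versus time. Dissociation constants came from nonlinear least-squares single-site fits and Dixon plots.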

In series [6] the test system is AE1. Conditions: ref Knauf et al. 1995; cited from earlier work.

Where two headings read alike, the source gives them in different places. Bounds are passed on as bounds.

Regarding `CCCCN1C(=O)C(C=CC=CC=C2C(=O)N(c3ccc(S(=O)(=O)O)cc3)N=C2C)C(=O)N(CCCC)C1=O` [WW781, [3-methyl-1-p-sulfophenyl-5-pyrazolone-(4)]-[1,3-dibutylbarbituric acid]-pentamethine oxonol], the “k W-AE1,W•AE1 (backward rate constant, complex 2 to complex 1)” value in series [1] was 0.15 min⁻¹. For the same molecule, the “k W•AE1,W-AE1 (forward rate constant for formation of complex 2)” value in series [1] is roughly 1.1 min⁻¹. For the same molecule, in series [2], the “K 2/1W,ECl/K 2/1W,E” value is given as 0.12 − 0.15. For the same molecule, the “K 2/1W,ECl” value in series [2] (Cl−-loaded forms) was 1.8 − 2.2. Besides, the “K 2/1W,Ei” value in series [2] (Ei form) is no more than 34. For the same molecule, the “free energy difference ΔG^0 between complex 2 and complex 1” value in series [2] (Eo form of AE1, from K 2/1W,Eo) is -7.6 kJ/mol. The “K 1W/K eqW” value turned out to be 15.5 in series [2] ([Cli = o] 5 mM); 9.0 in series [2] ([Cli = o] 150 mM); 3.8 in series [2] ([Cli = o] 600 mM); 25.2 in series [2] ([Cli] = 150, [Clo] = 2 mM). In series [2] (best-fit straight line, [Cli] = [Clo] (Fig. 10)), the “slope of K eqW as a function of [Cl−]” value came out at 0.00016 ± 0.00004 μM/mM. Further, the “preference for the Eo form of AE1 as compared with the Ei form” value in series [2] (both initial binding and equilibrium association) is recorded as greater than 10 fold. In addition, in series [2] (equilibrium binding), the “K eqW,Ei/K eqW,Eo” value is given as no less than 12. Moreover, the Ki is 280 ± 70 nM in series [2] (read-out: K eqW,EIi, mean ± SEM of two experiments) and 33 to 46 nM in series [2] (read-out: K eqW,Ei (minimum value), range over both estimates of K eqW,E). Further, the IC50 in series [2] ([Cli = o] 150 mM) worked out at 66 ± 12 nM; in series [2] ([Cli = o] 600 mM), 143 ± 29 nM; in series [2] ([Cli] = 150, [Clo] = 2 mM), 5.5 ± 0.3 nM; in series [5] ([Cli = o] 20 mM, nystatin-treated cells), 900 ± 210 nM; in series [5] ([Cli = o] 150 mM, mean ± SEM) it was 590 ± 50 nM; in series [5] ([Cli = o] 600 mM, nystatin-treated cells, mean ± SEM), 540 ± 100 nM. For the same molecule, in series [5] ([Cli] = 150, [Clo] = 2 mM, mean ± SEM), the IC50 was determined as 140 ± 10 nM. The “effect on net Cl− permeability, PCl” value in series [3] is “increase”. Besides, in series [4], the “half-time for formation of complex 2” value was 33 s. For the same molecule, the “rate constant for 36Cl exchange, k” value was found to be 0.0389 s⁻¹ in series [5] (0.25 μM WW781, 150 mM Cl− medium); 0.0316 s⁻¹ in series [5] (0.5 μM WW781, 150 mM Cl− medium); 0.0274 s⁻¹ in series [5] (1 μM WW781, 150 mM Cl− medium); 0.0203 s⁻¹ in series [5] (1.5 μM WW781, 150 mM Cl− medium). In series [5] (initial binding), the “K 1W,ECl/K 1W,E” value is listed as 0.73 − 0.74. Besides, in series [5] (initial binding), the “K 1W,Ei/K 1W,Eo” value is recorded as 14.

With `CCCCN1C(=O)C(=CC=CC=CC2C(=O)N(CCCC)C(=O)N(CCCC)C2=O)C(=O)N(CCCC)C1=O` [diBA(5)C4, bis-(1,3-dibutylbarbituric acid)-pentamethine oxonol], the “inhibition of the transport system” value in series [6] is given as “most potent known inhibitor”.

(Values after paper PMC2217202 (The Journal of General Physiology, 2000).)
